Series [1] concerns Human immunodeficiency virus 1. The series can be described thus: Antiviral activity against HIV1 NL4.3 infected in 293T cells assessed as acentric core at 5 ug/ml after 2 days by electron microscopic analysis. Format: functional, organism-based.
Series [2] deals with Human immunodeficiency virus 1. As to the kind of experiment: Antiviral activity against HIV1 NL4.3 infected in 293T cells assessed as spherical core at 5 ug/ml after 2 days by electron microscopic analysis. It is filed as functional, organism-based.
The subject of series [3] is Human immunodeficiency virus 1. The series can be described thus: Antiviral activity against HIV1 NL4.3 infected in 293T cells assessed as aberrant core at 5 ug/ml after 2 days by electron microscopic analysis. Format: functional, organism-based.
The next series deals with 293T. The series can be described thus: Inhibition of HIV1 NL4.3 CA-SP1 cleavage infected in 293T cells after 2 days by Western blot analysis. It is filed as cell-based. To be noted: Human immunodeficiency virus 1.
Series [4] can be described thus: Selectivity index, ratio of CC50 for human MAGIC-5B cells to IC50 for HIV1 NL4.3. It is filed as functional.
Series [5] in a line: Cytotoxicity against human MAGIC-5B cells after 48 hrs by MTT assay. Format: cell-based.
The test system of series [6] is Human immunodeficiency virus 1. The series can be described thus: Antiviral activity against HIV1 NL4.3 infected in MAGIC-5B cells after 48 hrs by beta-galactosidase reporter gene assay. Format: functional, organism-based. To be noted: Human immunodeficiency virus 1, NL4.3, 48 h. The essentials: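 MAGIC-5B indicator cells (beta-galactosidase under the HIV-1 LTR), 8×10^4 per well, were exposed to these supernatants. After 48 h, ONPG hydrolysis was read in lysates and normalised to total protein.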
In general terms: In a reporter assay the amount or activity of a reporter protein is the signal.

Series [7] deals with Human immunodeficiency virus 1. The series can be described thus: Binding affinity to HIV1 NL4.3 CA-SP1 at 550 uM by chemical shift pertubation NMR analysis. The essentials:
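2D 1H-1H NOESY of CA-SP1-NC peptide (250 uM) with and without ligand (550 uM). pH 3.8 in H2O/TFE 70/30 (to prevent aggregation) with 1% DMSO-d6. Spectral width 5296.6 Hz, excitation-sculpting water suppression, 250 ms NOE mixing time. Chemical-shift perturbation of the wild-type junction plotted per residue.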

Series [8] can be described thus: Ratio of compound selectivity index to bevirimat selectivity index for HIV1 NL4.3 over human MAGIC-5B cells.
The test system of series [9] is Human immunodeficiency virus. As to the kind of experiment: Antiviral activity against HIV infected in H9 cells. Format: functional, organism-based. As to conditions: Human immunodeficiency virus 1, H9.

The values below come from ChEMBL document CHEMBL2331496 (Eur J Med Chem, 2013).

Calls of active or inactive are those of the source. No cut-off for these calls is given here.

As for `C=C(C)[C@@H]1CC[C@]2(C(=O)NCCC(=O)O)CC[C@]3(C)[C@H](CC[C@@H]4[C@@]5(C)CC[C@H](OC(=O)CC(C)(C)C(=O)O)C(C)(C)[C@@H]5CC[C@]43C)[C@@H]12`, the result in series [1], in series [2] and in [3] was Active. Besides, the inhibition entry in the series with 293T is “Active”. Moreover, the “Ratio CC50/IC50” value in [4] is recorded as 411.01. For the same compound, the CC50 (in general, the concentration giving 50% cytotoxicity) at 48 h in series [5] was 48.5 µM. Besides, the midpoint of inhibition in series [6], the IC50, lay at 0.118 µM.

In the case of `C=C(C)[C@@H]1CC[C@]2(C(=O)N[C@@H](CCCCN)C(=O)O)CC[C@]3(C)[C@H](CC[C@@H]4[C@@]5(C)CC[C@H](OC(=O)CC(C)(C)C(=O)O)C(C)(C)[C@@H]5CC[C@]43C)[C@@H]12`, the result in [1], in [2] and in series [3] was inactive. Moreover, the inhibition entry in the series with 293T was “inactive”. Moreover, in series [4], the “Ratio CC50/IC50” value was 11.24. Also, the CC50 at 48 h in [5] came out at 48.7 µM. Moreover, in [6], the IC50 (commonly the concentration at which inhibition is half-maximal) is 4.33 µM.

As to `C=C(C)[C@@H]1CC[C@]2(C(=O)NCC(=O)O)CC[C@]3(C)[C@H](CC[C@@H]4[C@@]5(C)CC[C@H](OC(=O)CC(C)(C)C(=O)O)C(C)(C)[C@@H]5CC[C@]43C)[C@@H]12`, the result in series [1], in [2] and in series [3] was Active. In the series on 293T, the inhibition result is “Active”. In addition, the “Ratio CC50/IC50” value in series [4] is listed as 309.37. Moreover, in series [5], the CC50 at 48 h was 49.5 µM. Moreover, the IC50 in series [6] came out at 0.16 µM.

Regarding `C=C(C)[C@@H]1CC[C@]2(C(=O)NCCN)CC[C@]3(C)[C@H](CC[C@@H]4[C@@]5(C)CC[C@H](OC(=O)CC(C)(C)C(=O)O)C(C)(C)[C@@H]5CC[C@]43C)[C@@H]12`, the result in series [7], in series [1], in series [2] and in series [3] was Active. Further, the inhibition entry in the series with 293T is “Active”. Moreover, the Ratio in series [8] was 2. Further, the “Ratio CC50/IC50” value in [4] is 2118.75. The same compound displayed a CC50 at 48 h in series [5] of 33.9 µM. Besides, in series [6], 0.016 µM corresponded to half-maximal inhibition (IC50).

Regarding `C=C(C)[C@@H]1CC[C@]2(C(=O)N[C@@H](CCCCNC(=O)OC(C)(C)C)C(=O)O)CC[C@]3(C)[C@H](CC[C@@H]4[C@@]5(C)CC[C@H](OC(=O)CC(C)(C)C(=O)O)C(C)(C)[C@@H]5CC[C@]43C)[C@@H]12`, the outcome in series [1], in series [2] and in series [3] was Active. The inhibition entry with 293T is “Active”. In addition, in series [4], the “Ratio CC50/IC50” value was 199.41. This compound also came in with a CC50 at 48 h in series [5] of 33.9 µM. Moreover, in series [6], the IC50 was found to be 0.17 µM.

For the compound `C=C(C)[C@@H]1CC[C@]2(C(=O)O)CC[C@]3(C)[C@H](CC[C@@H]4[C@@]5(C)CC[C@H](O)C(C)(C)[C@@H]5CC[C@]43C)[C@@H]12` [BETULINIC ACID], the result in series [1], in series [2] and in series [3] was inactive. Further, the inhibition entry in the series on 293T is “inactive”. For the same compound, the “Ratio CC50/IC50” value in series [4] is 0.85. The compound also returned a CC50 at 48 h in [5] of 4.52 µM. Besides, in [6], the IC50 was 5.32 µM.

Regarding `C=C(C)[C@@H]1CC[C@]2(C(=O)O)CC[C@]3(C)[C@H](CC[C@@H]4[C@@]5(C)CC[C@H](OC(=O)CC(C)(C)C(=O)O)C(C)(C)[C@@H]5CC[C@]43C)[C@@H]12` [BEVIRIMAT], the concentration giving a half-maximal response (EC50) (as a rule, the concentration needed to bring the measured effect to its halfway point) in series [9] is greater than 0.00035 µM. Moreover, the outcome in [1], in [2] and in series [3] was Active. For the same compound, the inhibition result in the series with 293T was “Active”.
